Compound activity deposited in PubChem BioAssay by several laboratories.
STAT3 act: STAT3 signaling activation; U3A cells, IL-6 STAT3-luciferase reporter, luminescence; 100% = signal with IL-6 EC80 alone; 190,000 compounds, 0.91% hits; activation (% of control), % at 5.6 µM; AID 871;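 active = activation above the screen-wide mean of compound activation plus 3 SD, cut at about 130% in these data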
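Material: STAT1-lacking human U3A cells, STAT3 luciferase reporter | Benchmarks: IL-6-only wells as 100% reference | Probe or stimulus: IL-6 (33 ng/mL) | Timing: Compound 1 h, then IL-6 6 h at 37 °C | Detection: Luminescence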
AHR act: activators of human aryl hydrocarbon receptor; P35869; AHR-responsive luciferase reporter cells, luminescence; activation, % at 5 µM; 320,000 compounds, 2.5% hits; in the data active = activation above about 47%
PolyA inh: blocks polyadenylation in yeast reporter cells; S. cerevisiae SKY197-pL101 polyadenylation reporter, beta-gal luminescence; efflux-impaired pdr1/pdr3 knockout yeast; score 100 = 6 SD above DMSO; activity score, % at 12 µM; 300,000 compounds, 0.02% hits; AID 1875;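 active = lowest replicate activity score at least 50, where 100 means six control SD above control mean; inconclusive = lowest score under 50 but half or more replicates reach 50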;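 also: yeast exposed to compound for 9 h at 30 °C; higher score means more reporter readthrough which indicates perturbed polyadenylation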
PERK inhibitor: human PERK inhibition, primary cell-based screen; Q9NZJ5; CHO PERK-DD fusion, SEAP luminescence translation reporter; inhibition, % at 5.6 µM; 220,000 compounds, 0.17% hits;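 active = inhibition above the mean inhibition of all tested compounds plus 3 SD, set separately per screening campaign, cut at about 2.9% in these data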;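 also: PERK kinase domain activated by AP20187 dimerizer at 100 nM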
Hsp70 act: Hsp70 transcriptional activation, primary screen; AID 1203; activation, % at 10 µM; HeLa Hsp70 promoter luciferase reporter, luminescence; scaled: vehicle 0, proteasome-inhibitor control 100%; 200,000 compounds, 0.04% hits;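 active = activation above the mean across all tested compounds plus 3 SD, cutoff set per campaign, cut at about 5.5% in these data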
HSF1 inhib: HSF1 inhibition; NIH3T3-HGL HSE-luciferase, MG132-induced, luminescence 8 h; hits give low values; activity change, negative = inhibition, % at 7.5 µM (by protocol); 300,000 compounds, 0.77% hits; AID 2098;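 active = more than half of replicate wells show activity change below -50%, luminescence cut by over half; inconclusive = some wells, but at most half, below -50%; inactive = no replicate well below -50%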;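 also: luciferase reports HSF-1 transcriptional activity via heat shock element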
AHR act confirm: confirmation of human aryl hydrocarbon receptor activators. shares compounds with AHR act. human cells, AHR-responsive luciferase reporter, luminescence. activation, % at 9 µM. 2,300 compounds, 87% hits. AID 2845; in the data active = activation above about 49%;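 also: HepG2 hepatoma cells carrying a DRE-driven firefly luciferase reporter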
PXR counter: activates human PXR in AHR activator counter-screen; 2,300 compounds, 88% hits; cell-based PXR reporter, luciferase luminescence; activation, % at 11.6 µM; shares compounds with AHR act; in the data active = activation above about 11%;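 also: human hepatoma DPX-2 cells expressing full-length human PXR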
Of the large screens only hits and unclear results are named; the others gave an inactive call (follow-up assays come after a bar, where shown). Hits are enriched below; roughly 3.6% of the tested compounds scored in any of these assays.

Cn1cccc1C(=O)C(=O)Nc1ccc(Cl)cc1	none
CC(C)(C)n1nnnc1CN(Cc1ccco1)Cc1cc2cc3c(cc2[nH]c1=O)OCO3	AHR act 111 | AHR act confirm 96 | PXR counter 197
Cc1ccnc(NC(=O)COc2ccc3c(c2)CCC3)c1	none (no result: STAT3 act, PERK inhibitor, Hsp70 act)
CC(=O)c1ccc(NC(=O)c2cc(Cl)nc3ccccc23)cc1	AHR act 96 | AHR act confirm 82
Cc1noc(C)c1CSCC(=O)N(C)CC(=O)Nc1ccccc1Cl	none (no result: STAT3 act, PERK inhibitor, Hsp70 act)
COc1ccc(-c2cc(-c3ccccc3)n[nH]2)c(O)c1	AHR act 125 | AHR act confirm 73 | PXR counter 17
COc1ccc(CN2CCNC(=O)C2CC(=O)NCCC2=CCCCC2)c(F)c1 (stereo unspecified)	none (no result: STAT3 act, PERK inhibitor, Hsp70 act)
CCCCN(C)C(=O)Cn1ncc2c3ccccc3n(CCC)c2c1=O	none (no result: STAT3 act, AHR act, PERK inhibitor, Hsp70 act)
NNC(=O)c1[nH]c2ccccc2c1-c1ccccc1	AHR act 94 (no result: STAT3 act, PERK inhibitor, Hsp70 act) | AHR act confirm inactive | PXR counter inactive
CCCCn1c(SCC(=O)Nc2nnc(C)s2)nnc1-c1ccncc1	none
COc1ccc(NC(=O)c2cccs2)cc1NC(=O)c1ccco1	none
O=C(N/N=C/c1sc(=O)[nH]c1-[n+]1ccccc1)c1ccccc1[O-]	none (no result: STAT3 act, Hsp70 act)
O=C(Nc1cccc(F)c1)c1ccc(Br)o1	AHR act 120 | AHR act confirm 67 | PXR counter 20
Cc1noc(C(=O)Nc2ccc3c(c2)OCO3)c1Cl	AHR act 124.8 | AHR act confirm 147.6 | PXR counter 25.5
O=C(CN1C2=NCCCN2c2ccccc21)c1cccs1	none
O=C(Nc1cccnc1)Nc1ccc2c(c1)OCO2	AHR act 85.2 | AHR act confirm 91.4 | PXR counter 15.6
NCCNC(=O)c1c(O)c2cccc3c2n(c1=O)CCC3	none (no result: STAT3 act, AHR act, PERK inhibitor, Hsp70 act)
CCN(CC(=O)Nc1ccc(NC(C)=O)cc1)C(=O)c1ccccc1CCc1ccccc1	none (no result: STAT3 act, PERK inhibitor, Hsp70 act)
Cc1cc(C(=O)Nc2ccc3c(c2)OCO3)cs1	AHR act 129.5 | AHR act confirm 89.6 | PXR counter 42.6
O=C(O)c1c(C(=O)O)c(-c2ccc(Br)cc2)n2c1CSC2	none (no result: STAT3 act, PERK inhibitor, Hsp70 act)
CC(Oc1ccc2ccccc2c1)C(=O)NNC(=O)Nc1ccccc1 (stereo unspecified)	none (no result: STAT3 act, AHR act, PERK inhibitor, Hsp70 act)
CCc1nnc(NC(=O)/C=C/c2ccco2)s1	AHR act 93 | AHR act confirm 59 | PXR counter 58
COc1cccc(OCc2nc3ncc(Br)cc3[nH]2)c1	none
O=C(Nc1ccccc1C(=O)Nc1ccccc1)c1cccs1	AHR act 92 (no result: STAT3 act, PERK inhibitor, Hsp70 act) | AHR act confirm 89 | PXR counter 30
Oc1ccccc1-c1cc(-c2ccccc2)n[nH]1	AHR act 98 (no result: STAT3 act, PolyA inh, PERK inhibitor, Hsp70 act, HSF1 inhib) | AHR act confirm 88 | PXR counter 13
COc1ccc(C2=NN(C(C#N)c3ccc(OC)c(OC)c3)C(c3ccccc3)C2)cc1 (stereo unspecified)	AHR act 107 | AHR act confirm 74 | PXR counter 21
Nc1c2nc(-c3ccccc3Cl)[nH]c(=O)c2nc(=O)n1-c1ccccc1	AHR act 87 (no result: STAT3 act, Hsp70 act) | AHR act confirm 95 | PXR counter 19
COc1cccc(Nc2ccc(-n3ccnc3)nn2)c1	AHR act 81 | AHR act confirm 79 | PXR counter 16
Cc1ccc(NC(=O)c2ccsc2)cc1NS(C)(=O)=O	AHR act 84 (no result: STAT3 act, PERK inhibitor, Hsp70 act) | AHR act confirm 95 | PXR counter 33
O=C(NCc1cccc(Cl)c1)c1ccc(CS(=O)Cc2ccc(Cl)cc2)o1 (stereo unspecified)	none (no result: STAT3 act, PERK inhibitor, Hsp70 act)
O=C1COCC(=O)N1CCc1c[nH]c2ccccc12	AHR act 83 (no result: STAT3 act, Hsp70 act) | AHR act confirm 108 | PXR counter 12
CCN=C(Nc1ccc(Cl)cc1)c1cccnc1	AHR act 104 | AHR act confirm 81 | PXR counter 35
Cc1cc(NC(=O)c2ccccc2C)n(-c2cccc(F)c2)n1	none (no result: STAT3 act, PERK inhibitor, Hsp70 act)
CCn1c2ccccc2c2nc3cc(OC)c(OC)cc3nc21	AHR act 115.2 | AHR act confirm 95.8 | PXR counter 62.7
CC(=O)N1CCc2c(sc(NC(=O)C3CC3)c2-c2nc3ccccc3s2)C1	AHR act 106 | AHR act confirm 100 | PXR counter 28
O=C(COc1ccccc1)N/N=C/c1ccc([N+](=O)[O-])o1	none
Cc1cc(C)c(C)c(OCCn2ccnc2)c1	AHR act 90 (no result: STAT3 act, PERK inhibitor, Hsp70 act) | AHR act confirm 54 | PXR counter 14
c1ccc(-c2nnc3n2N=C(c2ccc4c(c2)OCO4)CS3)nc1	AHR act 94 | AHR act confirm inactive | PXR counter 13
Cc1ccc(-n2c(SC3CCOC3=O)nc3ccccc3c2=O)cc1 (stereo unspecified)	none
O=C1CCCN1S(=O)(=O)c1ccc(F)cc1	none (no result: STAT3 act, PERK inhibitor, Hsp70 act)
C=CCn1c2ccccc2c2nnc(SCC(=O)OCN3C(=O)c4ccccc4C3=O)nc21	none
Cc1cc(C)c(C#N)c(Nc2ccc3c(c2)OCCO3)n1	AHR act 86 | AHR act confirm 103 | PXR counter 22
Brc1ccc(-c2csc(Nc3nc(-c4ccc(Br)cc4)cs3)n2)cc1	AHR act 85 (no result: STAT3 act, Hsp70 act) | AHR act confirm 116 | PXR counter 17
Clc1cccc(-c2nc(-c3ccccn3)no2)c1	AHR act 104 | AHR act confirm inactive | PXR counter inactive
CC(=O)c1ccc(NC(=S)Nc2cccc3ccccc23)cc1	AHR act 99, HSF1 inhib -67 (no result: STAT3 act, PERK inhibitor, Hsp70 act) | AHR act confirm inactive | PXR counter 86
COc1ccccc1CC(=O)NCCN1CCCCC1	PolyA inh inconclusive (no result: STAT3 act, PERK inhibitor, Hsp70 act)
COc1ccccc1C(=O)NCCC(=O)N1CCN(C(C)=O)CC1	none (no result: STAT3 act, PERK inhibitor, Hsp70 act)
O=C(CCS(=O)(=O)c1ccc(Cl)cc1)NC1CCCC1	none (no result: STAT3 act, PolyA inh, PERK inhibitor, Hsp70 act, HSF1 inhib)
CCn1ncc(Br)c1C(=O)Nc1ccc(OC(F)(F)F)cc1	AHR act 96 (no result: STAT3 act, PERK inhibitor, Hsp70 act) | AHR act confirm 91 | PXR counter 20
CC(=O)NCCNc1nc2c(-c3ccccc3)nnn2c2ccccc12	AHR act 88 (no result: STAT3 act, PERK inhibitor, Hsp70 act) | AHR act confirm 113 | PXR counter 19
Nc1ccccc1Nc1nc2ccccc2[nH]1	AHR act 95.3 (no result: STAT3 act, PERK inhibitor, Hsp70 act) | AHR act confirm inactive | PXR counter inactive
C/C(=N/NC(=O)Nc1ccccc1)c1ccc(C)cc1	AHR act 105 | AHR act confirm 76 | PXR counter 20
O=C(CCn1c(=O)sc2ccccc21)Nc1nc2ccccc2s1	AHR act 106 | AHR act confirm inactive | PXR counter 98
